The text below walks through data of ChEMBL document CHEMBL3414559, “Novel C-4 heteroaryl 13-cis-retinamide Mnk/AR degrading agents inhibit cell proliferation and migration and induce apoptosis in human breast and prostate cancer cells and suppress growth of MDA-MB-231 human breast and CWR22Rv1 human prostate tumor xenografts in mice” (J Med Chem, 2015).

One assay has as its system MCF7. The experiment in a line: Growth inhibition of human MCF7 cells by MTT assay. The class given is functional. In short, it runs like this: (§1)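 Cells grown in RPMI 1640 with 10% FBS, plated at 2500 cells/well, treated across a dose range; growth read by MTT. GI50 taken from dose–response curves by nonlinear regression, at least three independent experiments.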
(Formazan colour is commonly taken as a measure of viable cells.)

The subject of the next assay is MDA-MB-468. Put plainly: Growth inhibition of human MDA-MB-468 cells by MTT assay. It is filed as functional. A digest of the protocol:
as §1

The next assay deals with MDA-MB-231. The experiment in a line: Growth inhibition of human MDA-MB-231 cells by MTT assay. The class given is functional. A digest of the protocol:
as §1

A short description of assay [1]: Growth inhibition of human SKBR3 cells by MTT assay. The class given is functional. Particulars: SK-BR-3. A digest of the protocol: as §1
Assay [2] can be described thus: Growth inhibition of human CWR22Rv1 cells by MTT assay. It is filed as functional, CWR22R. Particulars: 22Rv1. A digest of the protocol: as §1
Another assay has as its system LNCaP. The experiment in a line: Growth inhibition of human LNCAP cells by MTT assay. The class given is functional. A digest of the protocol:
as §1

The nature of assay [3]: Growth inhibition of human PC3 cells by MTT assay. The class given is functional. Particulars: PC-3. In short, it runs like this: as §1

The GI50 is the concentration giving 50% growth inhibition. Regarding `CC1=C(/C=C/C(C)=C/C=C/C(C)=C\C(=O)NCc2cccc(F)c2)C(C)(C)CCC1n1ccnc1` (stereo not drawn), the GI50 with MCF7 came out at 1.81 µM; in the assay on MDA-MB-468, 3.09 µM; with MDA-MB-231, 1.65 µM; in assay [1], 4.24 µM.

Take `CC1=C(/C=C/C(C)=C/C=C/C(C)=C\C(=O)NCCc2ccc(O)cc2)C(C)(C)CC=C1c1cccnc1`: the GI50 with MCF7 came out at 8.75 µM; with MDA-MB-468, 50.1 µM; in the assay with MDA-MB-231 it was 26.9 µM; in assay [1] it was 42.2 µM.

For the compound `CC1=C(/C=C/C(C)=C/C=C/C(C)=C\C(=O)NCCc2ccc(O)cc2)C(C)(C)CC=C1c1cncnc1`, the GI50 with MCF7 was determined as 2.96 µM; in the assay with MDA-MB-468 it was 23.4 µM; in the assay with MDA-MB-231, 14.5 µM; in assay [1] it was 24 µM.

As to `CC(=O)C1=C(O)C=C2Oc3c(C(N)=O)c(O)cc(O)c3[C@@]2(C)C1=O`, the GI50 with MDA-MB-468 turned out to be 47.9 µM; with MDA-MB-231, 43.6 µM; in assay [1], 26 µM.

Consider `CC1=C(/C=C/C(C)=C/C=C/C(C)=C/C(=O)Nc2ccc(O)cc2)C(C)(C)CCC1` [FENRETINIDE], for which the GI50 in the assay with MCF7 came to 4.65 µM; with MDA-MB-468, 6.02 µM; with MDA-MB-231 it was 11.1 µM; in assay [1] it was 3.98 µM.

Take `CC1=C(/C=C/C(C)=C/C=C/C(C)=C\C(=O)Nc2ccc(O)cc2)C(C)(C)CCC1n1ccnc1` (stereo not drawn): the GI50 was determined as 1.99 µM in the assay on MCF7; 6.83 µM with MDA-MB-468; 13.1 µM in the assay on MDA-MB-231; 3.89 µM in assay [1]; 3.89 µM in assay [2]; 3.54 µM in the assay with LNCaP. The compound also registered a concentration for 50% growth inhibition (GI50) in assay [3] of 11.7 µM.

Consider `CC1=C(/C=C/C(C)=C/C=C/C(C)=C\C(=O)Nc2ccccc2O)C(C)(C)CCC1n1ccnc1` (stereo not drawn), for which the 50% growth inhibitory concentration (GI50) was 1.09 µM in the assay on MCF7; 3.03 µM with MDA-MB-468; 4.67 µM in the assay with MDA-MB-231; 3.89 µM in assay [1]; 2.23 µM in assay [2]; 3.23 µM in the assay with LNCaP. This compound returned a 50% growth inhibitory concentration (GI50) in assay [3] of 15.5 µM.

Consider `CC1=C(/C=C/C(C)=C/C=C/C(C)=C\C(=O)NCc2ccc(O)cc2)C(C)(C)CC=C1c1cncnc1`, for which the GI50 was 4.96 µM with MCF7, 19.1 µM with MDA-MB-468, 11.5 µM in the assay on MDA-MB-231 and 11.5 µM in assay [1].

On to `CC(O)(CS(=O)(=O)c1ccc(F)cc1)C(=O)Nc1ccc(C#N)c(C(F)(F)F)c1` (stereo not drawn) [BICALUTAMIDE], for which the 50% growth inhibitory concentration (GI50) in assay [2] was determined as 3.81 µM; in the assay on LNCaP it was 2.61 µM; in assay [3] it was 9.15 µM.

`CC1=C(/C=C/C(C)=C/C=C/C(C)=C\C(=O)NCc2ccccc2)C(C)(C)CCC1n1ccnc1` (stereo not drawn): the 50% growth inhibitory concentration (GI50) with MCF7 is 9.77 µM; in the assay with MDA-MB-468 it was 7.24 µM; in the assay with MDA-MB-231, 5.88 µM; in assay [1] it was 10.7 µM; in assay [2], above 100 µM; in the assay with LNCaP it was above 100 µM. Moreover, the GI50 in assay [3] was above 100 µM.

Regarding `CC1=C(/C=C/C(C)=C/C=C/C(C)=C\C(=O)Nc2ccccc2)C(C)(C)CC=C1c1cncnc1`, the GI50 turned out to be 7.01 µM in the assay on MCF7, 22.9 µM with MDA-MB-468, 26.9 µM in the assay on MDA-MB-231 and 31 µM in assay [1].

Take `CC1=C(/C=C/C(C)=C/C=C/C(C)=C\C(=O)NCCc2ccc(O)cc2)C(C)(C)CCC1n1ccnc1` (stereo not drawn): the GI50 came to 1.9 µM in the assay with MCF7, 13.5 µM with MDA-MB-468, 2.88 µM in the assay on MDA-MB-231 and 1.41 µM in assay [1].

With `CC1=C(/C=C/C(C)=C/C=C/C(C)=C\C(=O)Nc2ccccc2)C(C)(C)CC=C1c1cccnc1`, the GI50 amounted to 8.32 µM in the assay with MCF7, 39.8 µM in the assay with MDA-MB-468, 25.1 µM with MDA-MB-231 and 47.4 µM in assay [1].

In the case of `CC1=C(/C=C/C(C)=C/C=C/C(C)=C/C(=O)O)C(C)(C)CCC1` [TRETINOIN], the GI50 in the assay with MDA-MB-468 turned out to be 14.1 µM; in the assay on MDA-MB-231, 14.1 µM; in assay [1] it was 22.9 µM.

Take `CC1=C(/C=C/C(C)=C/C=C/C(C)=C\C(=O)Nc2ccc(F)cc2)C(C)(C)CCC1n1ccnc1` (stereo not drawn): the GI50 in the assay with MCF7 came out at 0.4 µM; in the assay with MDA-MB-468 it was 4.57 µM; with MDA-MB-231, 4.95 µM; in assay [1], 25.1 µM; in assay [2], 8.12 µM; with LNCaP it was 3.89 µM. In addition, the GI50 in assay [3] is 30.2 µM.

For `CC1=C(/C=C/C(C)=C/C=C/C(C)=C\C(=O)NCc2ccc(F)cc2)C(C)(C)CCC1n1ccnc1` (stereo not drawn), the GI50 stood at 1.93 µM in the assay with MCF7, 2.45 µM with MDA-MB-468, 1.41 µM with MDA-MB-231 and 5.5 µM in assay [1].
